Data on 49 variants can be found in the RNAGym collection of RNA variant scans (doi:10.1002/anie.201605470).

B1: Osa-1-4 twister ribozyme (parent)
chain: CCGCCUAACACUGCCAAUGCCGGUCCCAAGCCCGGAUAAAAGUGGAGGGGGCGG

In this data set the parent is B1. Briefly: self-cleavage, relative activity (ratio to wild type); higher = more cleavage; co-transcriptional. In a few lines: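 In vitro transcription at 37 °C for 2 h allowed the twister ribozyme to cleave itself as it was made. Its 54-nucleotide Oryza sativa template had been synthesised with 97 % wild-type base and 1 % of each other base at the 48 positions downstream of the cleavage site. A template-switching oligonucleotide was used for reverse transcription, followed by PCR amplification and deep sequencing. Whether reads carried upstream sequence set the cleavage status, and relative activity is the fraction cleaved normalised to wild type.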
Regarding CCGCCUAACACUGCCAAUGCCGGUCCCGAGCCCGGAUAAAAGUGGAGUGGGCGG, the self-cleavage came to 0.04. On to CCGCCUAACACUGCCAAUGCCGGUCCCGAGCCCGGAUAAAAGUGGAGCGGGCGG, for which the self-cleavage was 0.05. On to CCGCCUAACACUGCCAAUGCCGGUCCCGAGCCCGGAUAAAAGUGGAGAGGGCGG, for which the self-cleavage is 0.04. For the variant CCGCCUAACACUGCCAAAGCCGGUCCCGAGCCCGGAUAAAAGUGGAGGGGGCGG, the self-cleavage was 0.34. In the case of CCGCCUAACACUGCCAACGCCGGUCCCGAGCCCGGAUAAAAGUGGAGGGGGCGG, the self-cleavage worked out at 0.23. CCGCCUAACACUGCCAAGGCCGGUCCCGAGCCCGGAUAAAAGUGGAGGGGGCGG: the self-cleavage was 0.59. The same measure for CCGCCUAACACUGCCAAUGCCGGUCCCGAGCCCGGAUAAAAGUGGAGGGGGCUG: 0.1; for CCGCCUAACACUGCCAAUGCCGGUCCCGAGCCCGGAUAAAAGUGGAGGGGGCCG: 0.06; for CCGCCUAACACUGCCAAUGCCGGUCCCGAGCCCGGAUAAAAGUGGAGGGGGCAG: 0.14. For CCGCCUAACACUGCCAAUGCCGGUCCCGAGCCCGGAUAAAAGUGCAGGGGGCGG, the self-cleavage was found to be 0.04.

In the case of CCGCCUAACACUGCCAAUGCCGGUCCCGAGCCCGGAUAAAAGUGUAGGGGGCGG, the self-cleavage is 0.05.

In the case of CCGCCUAACACUGCCAAUGCCGGUCCCGAGCCCGGAUAAAAGUGAAGGGGGCGG, the self-cleavage came to 0.05. For CCGCCUAACACCGCCAAUGCCGGUCCCGAGCCCGGAUAAAAGUGGAGGGGGCGG, the self-cleavage turned out to be 0.1. The figure for CCGCCUAACACGGCCAAUGCCGGUCCCGAGCCCGGAUAAAAGUGGAGGGGGCGG is 0.07; for CCGCCUAACACAGCCAAUGCCGGUCCCGAGCCCGGAUAAAAGUGGAGGGGGCGG it is 0.12; for CCGCCUAACACUGCCAAUGCCGGUCCCGAGCCCGGACAAAAGUGGAGGGGGCGG it is 0.37.

As for CCGCCUAACACUGCCAAUGCCGGUCCCGAGCCCGGAAAAAAGUGGAGGGGGCGG, the self-cleavage worked out at 0.25. The same measure for CCGCCUAACACUGCCAAUGCCGGUCCCGAGCCCGGAGAAAAGUGGAGGGGGCGG: 0.51; for CCGCCUAACACUGCCAAUGCCGGUCCCGAGCCCGGAUAAAAGUGGAGGGGCCGG: 0.06. Turning to CCGCCUAACACUGCCAAUGCCGGUCCCGAGCCCGGAUAAAAGUGGAGGGGUCGG, the self-cleavage came out at 0.06. The figure for CCGCCUAACACUGCCAAUGCCGGUCCCGAGCCCGGAUAAAAGUGGAGGGGACGG is 0.11; for CCGCCUAACACUGCCAAUGCCGGUCCCGAGCCCGGAUAAAAGUGGAUGGGGCGG it is 0.07; for CCGCCUAACACUGCCAAUGCCGGUCCCGAGCCCGGAUAAAAGUGGACGGGGCGG it is 0.04. The same measure for CCGCCUAACACUGCCAAUGCCGGUCCCGAGCCCGGAUAAAAGUGGAAGGGGCGG: 0.08; for CCGCCUAACACUGCCAAUGCCGGUCCCGAGCCCGGAUAAAAGUGGAGGGGGCGU: 0.27; for CCGCCUAACACUGCCAAUGCCGGUCCCGAGCCCGGAUAAAAGUGGAGGGGGCGC: 0.14. For CCGCCUAACACUGCCAAUGCCGGUCCCGAGCCCGGAUAAAAGUGGAGGGGGCGA, the self-cleavage came out at 0.15.

For the variant CCGCCUAACACUGCCAAUGCCGGUCCCGAGCCCGGAUAAAAGAGGAGGGGGCGG, the self-cleavage is 0.14.

In the case of CCGCCUAACACUGCCAAUGCCGGUCCCGAGCCCGGAUAAAAGCGGAGGGGGCGG, the self-cleavage was 0.1.

Regarding CCGCCUAACACUGCCAAUGCCGGUCCCGAGCCCGGAUAAAAGGGGAGGGGGCGG, the self-cleavage is 0.09. With CCGCCUAACACUGCCAAUGCCGGUCCCGAGCCCGUAUAAAAGUGGAGGGGGCGG, the self-cleavage amounted to 0.15. CCGCCUAACACUGCCAAUGCCGGUCCCGAGCCCGGAUAAAAGUAGAGGGGGCGG: the self-cleavage worked out at 0.1. In the case of CCGCCUAACACUGCCAAUGCCGGUCCCGAGCCCGGAUAAAAGUUGAGGGGGCGG, the self-cleavage stood at 0.11. Take CCGCCUAACACUGCCAAUGCCGGUCCCGAGCCCGGAUAAAAGUCGAGGGGGCGG: the self-cleavage came out at 0.12. As to CCGCCUAACACUGCCAAUGCCGGUCCCGAGCCCGGAUAAAAUUGGAGGGGGCGG, the self-cleavage came out at 0.04. The same measure for CCGCCUAACACUGCCAAUGCCGGUCCCGAGCCCGGAUAAAAAUGGAGGGGGCGG: 0.1; for CCGCCUAACACUGCCAAUGCCGGUCCCGAGCCCGGAUAAAACUGGAGGGGGCGG: 0.07; for CCGCCUAACACUGCCAAUGCCGGGCCCGAGCCCGGAUAAAAGUGGAGGGGGCGG: 0.02. Turning to CCGCCUAACACUGCCAAUGCCGGCCCCGAGCCCGGAUAAAAGUGGAGGGGGCGG, the self-cleavage stood at 0.07. The figure for CCGCCUAACACUGCCAAUGCCGGACCCGAGCCCGGAUAAAAGUGGAGGGGGCGG is 0.06. Take CCGCCUAACACUGCCAAUGCCGGUCCCGAGCCCGGAUAAAAGUGGAGGAGGCGG: the self-cleavage was 0.06. On to CCGCCUAACACUGCCAAUGCCGGUCCCGAGCCCGGAUAAAAGUGGAGGCGGCGG, for which the self-cleavage came to 0.04. On to CCGCCUAACACUGCCAAUGCCGGUCCCGAGCCCGGAUAAAAGUGGAGGUGGCGG, for which the self-cleavage was 0.06.

As for CCGCCUGACACUGCCAAUGCCGGUCCCUAGCCCGGAUAAAAGUGGAGGGGGCGG, the self-cleavage worked out at 0.13.

For the variant CCGCCUCACACUGCCAAUGCCGGUCCCUAGCCCGGAUAAAAGUGGAGGGGGCGG, the self-cleavage was determined as 0.04. As to CCGCCUAACACUGCCAAUGCCGGUCCCGAGCCCGGAUAAAAGUGGAGGGCGCGG, the self-cleavage is 0.14. Consider CCGCCUAACACUGCCAAUGCCGGUCCCGAGCCCGGAUAAAAGUGGAGGGUGCGG, for which the self-cleavage was found to be 0.23. On to CCGCCUAACACUGCCAAUGCCGGUCCCGAGCCCGGAUAAAAGUGGAGGGAGCGG, for which the self-cleavage is 0.28. The figure for CCGCCUAACACUGCCAAUGCCGGUCCCUAGCCCGGAUAAAAGUGGAGGGGGCGG is 0.96.
